Measured values published in ChEMBL document CHEMBL1135246, “Structure-activity study of L-cysteine-based N-type calcium channel blockers: optimization of N- and C-terminal substituents” (Bioorg Med Chem Lett, 2002).
pIC50: −log10 of the molar value.

Experiments:
[1] = tested on: L-type calcium channel (Mus musculus); test: In vitro inhibition of L-type calcium channels in AtT-20 cells.; settings: att20
[2] = target: Voltage-dependent N-type calcium channel subunit alpha-1B (Homo sapiens, UniProt Q00975); test: In vitro inhibition of N-type calcium channels in IMR-32 cells.; assay type: cell-based
How it was run: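 N-type channel block was assessed in IMR-32 cells. Cells in suspension were loaded with fura-2/AM for 30 min at 37 °C, and calcium influx ([Ca²⁺]i) was measured. IC50 values are means of multiple determinations, each performed in duplicate.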

[3] = In vitro inhibition of L-type calcium channels in AtT-20 cells.; assay type: functional, cell-based, Mus musculus; settings: att20
How it was run: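 Mouse pituitary tumour AtT-20/D16v-F2 cells, grown in DMEM with 10% FBS and penicillin–streptomycin, served as the L-type channel source. Cells in suspension were loaded with fura-2/AM for 30 min at 37 °C, and calcium influx ([Ca²⁺]i) was read fluorometrically. IC50 values are means of multiple determinations, each run in duplicate.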

Chain of Voltage-dependent N-type calcium channel subunit alpha-1B (Q00975 whole entry): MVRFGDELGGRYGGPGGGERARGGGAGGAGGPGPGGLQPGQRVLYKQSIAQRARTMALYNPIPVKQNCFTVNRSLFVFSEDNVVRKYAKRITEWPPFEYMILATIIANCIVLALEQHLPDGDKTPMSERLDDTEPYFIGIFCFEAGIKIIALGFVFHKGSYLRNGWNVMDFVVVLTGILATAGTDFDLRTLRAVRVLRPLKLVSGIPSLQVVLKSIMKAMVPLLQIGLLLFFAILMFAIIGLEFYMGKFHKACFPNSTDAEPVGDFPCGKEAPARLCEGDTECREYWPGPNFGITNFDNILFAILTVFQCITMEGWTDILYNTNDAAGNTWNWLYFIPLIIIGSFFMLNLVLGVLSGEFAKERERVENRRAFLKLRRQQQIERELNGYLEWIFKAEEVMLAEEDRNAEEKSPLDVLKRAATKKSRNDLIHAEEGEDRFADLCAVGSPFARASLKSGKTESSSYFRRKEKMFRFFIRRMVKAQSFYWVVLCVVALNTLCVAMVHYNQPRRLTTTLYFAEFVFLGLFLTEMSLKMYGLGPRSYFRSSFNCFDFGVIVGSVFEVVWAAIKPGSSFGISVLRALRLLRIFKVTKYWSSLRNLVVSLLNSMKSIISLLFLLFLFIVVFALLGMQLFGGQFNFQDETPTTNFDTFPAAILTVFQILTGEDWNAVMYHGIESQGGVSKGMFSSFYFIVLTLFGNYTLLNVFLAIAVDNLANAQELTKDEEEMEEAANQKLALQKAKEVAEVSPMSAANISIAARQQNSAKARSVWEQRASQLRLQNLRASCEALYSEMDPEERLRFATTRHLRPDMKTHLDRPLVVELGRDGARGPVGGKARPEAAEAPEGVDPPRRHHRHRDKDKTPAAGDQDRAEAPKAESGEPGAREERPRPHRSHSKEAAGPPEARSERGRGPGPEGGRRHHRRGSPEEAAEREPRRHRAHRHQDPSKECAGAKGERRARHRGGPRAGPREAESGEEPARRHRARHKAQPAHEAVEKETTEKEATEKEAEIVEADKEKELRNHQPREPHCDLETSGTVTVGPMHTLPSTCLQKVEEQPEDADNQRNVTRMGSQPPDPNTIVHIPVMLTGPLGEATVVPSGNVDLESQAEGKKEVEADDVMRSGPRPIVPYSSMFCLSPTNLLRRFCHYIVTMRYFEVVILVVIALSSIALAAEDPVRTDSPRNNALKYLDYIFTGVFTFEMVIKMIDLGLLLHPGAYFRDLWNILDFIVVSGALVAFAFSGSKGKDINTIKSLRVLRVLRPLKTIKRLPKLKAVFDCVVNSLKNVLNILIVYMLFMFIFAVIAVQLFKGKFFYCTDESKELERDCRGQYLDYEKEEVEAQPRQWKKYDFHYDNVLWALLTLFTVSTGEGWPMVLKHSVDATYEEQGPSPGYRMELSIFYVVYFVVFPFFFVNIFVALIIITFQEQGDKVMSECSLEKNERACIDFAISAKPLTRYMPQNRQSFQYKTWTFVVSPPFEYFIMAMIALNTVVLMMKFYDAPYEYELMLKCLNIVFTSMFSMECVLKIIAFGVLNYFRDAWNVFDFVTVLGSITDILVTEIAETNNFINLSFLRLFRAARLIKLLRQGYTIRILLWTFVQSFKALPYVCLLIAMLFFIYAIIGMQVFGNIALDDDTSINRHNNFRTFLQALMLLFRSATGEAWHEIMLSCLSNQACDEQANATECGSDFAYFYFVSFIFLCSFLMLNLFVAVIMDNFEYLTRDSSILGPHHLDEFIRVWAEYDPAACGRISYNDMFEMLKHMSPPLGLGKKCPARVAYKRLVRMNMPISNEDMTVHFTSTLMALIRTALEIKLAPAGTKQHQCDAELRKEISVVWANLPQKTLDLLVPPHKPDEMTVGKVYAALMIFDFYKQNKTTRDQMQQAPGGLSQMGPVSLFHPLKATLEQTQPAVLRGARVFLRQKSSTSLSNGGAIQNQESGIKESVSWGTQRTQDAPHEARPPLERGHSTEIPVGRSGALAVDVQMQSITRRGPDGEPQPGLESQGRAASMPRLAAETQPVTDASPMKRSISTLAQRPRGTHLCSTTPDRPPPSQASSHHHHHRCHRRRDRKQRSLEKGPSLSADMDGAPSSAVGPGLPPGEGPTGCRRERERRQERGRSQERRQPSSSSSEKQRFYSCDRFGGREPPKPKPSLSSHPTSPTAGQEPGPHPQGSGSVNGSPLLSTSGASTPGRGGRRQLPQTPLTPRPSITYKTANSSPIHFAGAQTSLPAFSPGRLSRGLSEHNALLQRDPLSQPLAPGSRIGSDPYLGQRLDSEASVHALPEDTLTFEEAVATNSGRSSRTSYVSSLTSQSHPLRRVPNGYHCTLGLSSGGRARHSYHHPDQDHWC

SMILES | pIC50 [1] | pIC50 [2] | pIC50 [3]
CC(C)(C)OC(=O)N1CSC[C@H]1C(=O)N[C@@H](CSCC1CCCCC1)C(=O)NCc1ccc(OCc2ccccc2)cc1 | 5.82 | 6.30 | –
COc1ccc(CNC(=O)[C@H](CSCC2CCCCC2)NC(=O)C2CCCC2)cc1 | – | 6.04 | 5.64
CC(C)COC(=O)N1CSC[C@H]1C(=O)N[C@@H](CSCC1CCCCC1)C(=O)NCc1ccc(Oc2ccccc2)cc1 | 5.92 | 6.44 | –
C=CCOC(=O)N1CSC[C@H]1C(=O)N[C@@H](CSCC1CCCCC1)C(=O)NCc1ccc(Oc2ccccc2)cc1 | 6.36 | 6.48 | –
COc1ccc(CNC(=O)[C@@H](N)CSCC2CCCCC2)cc1 | – | 5.24 | –
COc1ccc(CNC(=O)[C@H](CSCC2CCCCC2)NC(=O)CC(C)C)cc1 | – | 5.92 | 5.57
CC(C)(C)OC(=O)N1CSC[C@H]1C(=O)N[C@@H](CSCC1CCCCC1)C(=O)NCc1ccc([N+](=O)[O-])cc1 | 6.30 | 6.22 | –
O=C(NCc1ccc(Oc2ccccc2)cc1)[C@H](CSCC1CCCCC1)NC(=O)[C@@H]1CSCN1CCO | 5.96 | 6.46 | –
COc1ccc(CNC(=O)[C@H](CSCC2CCCCC2)NC(=O)c2cscn2)cc1 | – | 5.72 | 5.57
CC(C)(C)OC(=O)N1CSC[C@H]1C(=O)N[C@@H](CSCC1CCCCC1)C(=O)NCc1ccc(O)cc1 | 5.55 | 5.74 | –
O=C(N[C@@H](CSCC1CCCCC1)C(=O)NCc1ccc(Oc2ccccc2)cc1)[C@@H]1CSCN1 | 5.70 | 6.54 | –
COc1ccc(CNC(=O)[C@H](CSCC2CCCCC2)NC(=O)OCC(C)C)cc1 | – | 6.14 | 5.82
COCC(=O)N1CSC[C@H]1C(=O)N[C@@H](CSCC1CCCCC1)C(=O)NCc1ccc(Oc2ccccc2)cc1 | 6.03 | 6.92 | –
COC(=O)N1CSC[C@H]1C(=O)N[C@@H](CSCC1CCCCC1)C(=O)NCc1ccc(Oc2ccccc2)cc1 | 6.06 | 6.92 | –
CN(C)c1ccc(CNC(=O)[C@H](CSCC2CCCCC2)NC(=O)[C@@H]2CSCN2C(=O)OC(C)(C)C)cc1 | 6.02 | 6.21 | –
COc1ccc(CNC(=O)[C@H](CSCC2CCCCC2)NC(=O)C2CCCCC2)cc1 | – | 5.89 | 5.72
COCCN1CSC[C@H]1C(=O)N[C@@H](CSCC1CCCCC1)C(=O)NCc1ccc(Oc2ccccc2)cc1 | 6.22 | 6.70 | –
CC(C)(C)OC(=O)N1CSC[C@H]1C(=O)N[C@@H](CSCC1CCCCC1)C(=O)NCc1ccc(Oc2ccccc2)cc1 | 5.77 | – | –
